Assay [1] has as its system CD58 protein on Caco-2 cells. Kind of assay: Fluorescence microscopy of binding to Caco-2 cells. The settings on record: fixed Caco-2 cells, about 2 h incubation, magnification 20×. It counts as cell-based, human.
Assay [2] has as its system CD58 protein. As to the kind of experiment: 1D NMR titration: binding of peptides to CD58 protein. Particulars: pH 7.0, 90% H2O/10% D2O, 291 K, 700 MHz, protein:peptide 1:80. The method in brief: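 Recombinant CD58 extracellular domain was titrated in 10 µL aliquots into an NMR tube holding the test peptide. A 1D spectrum was recorded at each protein:peptide ratio from 1:1000 to 1:80 on a 700 MHz instrument at 291 K. Sample pH was set to 7.0 with NaOD in D2O. A control peptide was run the same way.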

The test system of assay [3] is RA. The settings on record: ref [41]; cited from earlier work.

As to `O=C1OC2(c3ccc(O)cc3Oc3cc(O)ccc32)c2ccc(N=C=S)cc21` [FITC, Fluoresceineisothiocyanate], in assay [1], the “binding observed by fluorescence microscopy” value is “non-specific binding of FITC was observed”.

In the case of KGKTDAISVKAI-NH2 [control peptide], in assay [2], the “binding to CD58 protein by 1D NMR” value is “does not bind to protein CD58” and the “change of peptide 1D NMR amide resonances on adding CD58” value is “no indication of amide resonances”.

For QYMRADEADSTLR [CII-3], the RA suppression activity result in assay [3] is on record as “does not exhibit any RA suppression activity”.

(Values after publication PMC3009390 (Chemical biology & drug design, 2010).)
